The structures appear in SMILES notation. The source made the active and inactive calls.

The test system of series [1] is RAW264.7. In words: Cytotoxicity against mouse RAW264.7 cells assessed as reduction in cell viability incubated for 24 hrs by Cell-titer glo Luminescent assay. It counts as cell-based. As to conditions: RAW264.7, 24 h. In a few lines:
(§1)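 Cells (Raji, RAW 264.7 or donor PBMCs) plated at 1 × 10⁴ per well in medium with 10% FBS. Treated for 24 h at 37 °C, 5% CO₂ with 100, 50, 25, 12.5, 6.25 or 3.125 μM compound, or buffer containing 0.2% DMSO. Viability read by CellTiter-Glo luminescence; killing rate = (1 − RLU compound/RLU control) × 100%; triplicate, mean ± SEM.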

Series [2] deals with Raji. Nature of the series: Cytotoxicity against human Raji cells assessed as reduction in cell viability incubated for 24 hrs by Cell-titer glo Luminescent assay. It counts as cell-based. In a few lines:
as §1

Series [3] can be described thus: Cytotoxicity against human PBMC cells assessed as reduction in cell viability at 6.3 uM incubated for 24 hrs by Cell-titer glo Luminescent assay. Format: cell-based. In short, it runs like this:
as §1

Series [4] can be described thus: Cytotoxicity against human PBMC cells assessed as reduction in cell viability at 100 uM incubated for 24 hrs by Cell-titer glo Luminescent assay relative to control. Format: cell-based. In short, it runs like this:
as §1

A short description of series [5]: Cytotoxicity against human PBMC cells assessed as reduction in cell viability incubated for 24 hrs by Cell-titer glo Luminescent assay. It counts as cell-based. The note with it: dose 3.125-100 µM. In short, it runs like this: as §1
A short description of series [6]: Plasma concentration in male Sprague-Dawley rat at 15 mg/kg, po measured up to 24 hrs by LC-MS/MS analysis. It counts as ADME, organism-based. In a few lines:
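Male Sprague Dawley rats (n = 6, 6−8 weeks, 200−300 g) given a single 15 mg/kg oral dose in 25% MPD/10% RH40/65% water. Blood sampled at 0.25, 0.5, 1, 2, 4, 8, 24 h into EDTA-K2 and spun to plasma; LC−MS/MS analysis, quantifiable limit 0.5 ng/mL.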

Series [7] is described as follows: Volume of distribution at steady state in male Sprague-Dawley rat at 4 mg/kg, iv measured up to 24 hrs by LC-MS/MS analysis. The note with it: in vivo, read-out: Vdss. Format: ADME, organism-based. In short, it runs like this:
(§2)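 Male Sprague Dawley rats (n = 6, 6−8 weeks, 200−300 g), single 4 mg/kg iv dose in 25% MPD/10% RH40/65% water, freshly prepared. About 0.2 mL blood drawn at 0.08, 0.25, 0.5, 1, 2, 4, 8, 24 h into EDTA-K2, centrifuged 4000g 5 min at 4 °C; plasma assayed by LC−MS/MS; noncompartmental parameters reported as mean ± SD.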

Series [8] can be described thus: Dose normalized AUClast in male Sprague-Dawley rat at 4 mg/kg, iv measured up to 24 hrs by LC-MS/MS analysis. Format: ADME, organism-based. As to conditions: in vivo. In a few lines:
as §2

A short description of series [9]: MRT (0 to infinity) in male Sprague-Dawley rat at 4 mg/kg, iv measured up to 24 hrs by LC-MS/MS analysis. Format: ADME, organism-based. The note with it: in vivo. In short, it runs like this: as §2
Series [10] is described as follows: AUC (extrapolated) in male Sprague-Dawley rat at 4 mg/kg, iv measured up to 24 hrs by LC-MS/MS analysis. Format: ADME, organism-based. As to conditions: in vivo. In short, it runs like this:
as §2

Series [11] can be described thus: AUC (0 to infinity) in male Sprague-Dawley rat plasma at 4 mg/kg, iv measured up to 24 hrs by LC-MS/MS analysis. Format: ADME, organism-based. Also on record: route intravenous, dose 4 mg/kg, time <=24. In short, it runs like this: as §2
Series [12] in a line: AUClast in male Sprague-Dawley rat at 4 mg/kg, iv measured up to 24 hrs by LC-MS/MS analysis. Format: ADME, organism-based. Also noted: route intravenous, dose 4 mg/kg, time <=24. The note with it: in vivo. In a few lines:
as §2

Series [13] in a line: Initial plasma concentration in male Sprague-Dawley rat plasma at 4 mg/kg, iv measured up to 24 hrs by LC-MS/MS analysis. It counts as ADME, organism-based. In a few lines:
as §2

Series [14] can be described thus: Half-life in male Sprague-Dawley rat at 4 mg/kg, iv measured up to 24 hrs by LC-MS/MS analysis. It counts as ADME, organism-based. The note with it: in vivo. In a few lines: as §2
A short description of series [15]: Clearance in male Sprague-Dawley rat at 4 mg/kg, iv measured up to 24 hrs by LC-MS/MS analysis. As to conditions: in vivo. It counts as ADME, organism-based. In short, it runs like this:
as §2

The nature of series [16]: Acute toxicity in C57BL/6J mouse xenografted with MC38 cells assessed as behavior changes at 15 mg/kg, ip QD for 3 week. It counts as organism-based. The note with it: in vivo, 504 h, time 3 weeks.
Series [17] in a line: Acute toxicity in C57BL/6J mouse xenografted with MC38 cells assessed as mortality at 15 mg/kg, ip QD for 3 week. The note with it: in vivo, 504 h, time 3 weeks. It counts as organism-based.
The nature of series [18]: Acute toxicity in C57BL/6J mouse xenografted with MC38 cells assessed as change in body weight at 15 mg/kg, ip QD for 3 week. It counts as organism-based. The note with it: in vivo, 504 h, time 3 weeks. In short, it runs like this: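 Female PD-1-humanized C57BL/6J-Pdcd1^{em1(hPDCD1)/Smoc} mice, six weeks old, were acclimated 1 week. They were given 1 × 10⁶ MC38 cells (mouse PD-L1 knockout, human PD-L1 knock-in) s.c. near the hind-leg groin. Mice were randomised at 50−150 mm³ tumour volume (6 per group) and dosed 15 mg/kg ip once daily for 3 weeks. Vehicle was 0.8% DMSO/7.5% RH40 in saline. Body weight was measured twice weekly.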

The next series relates to MC-38. In words: Antitumor activity against mouse MC38 cells xenografted in PD-L1 knockout/PD1 knock-in C57BL/6J mouse assessed as tumor growth inhibition at 15 mg/kg, ip QD for 3 weeks measured after day 21. It counts as functional. Also noted: scale not given: the % may be the effect or the level left.
Series [19] has as its system Raji. Nature of the series: Cytotoxicity against human Raji cells assessed as reduction in cell viability at 3.125 uM incubated for 24 hrs by Cell-titer glo Luminescent assay. Format: cell-based. In short, it runs like this: as §1
Series [20] deals with RAW264.7. Nature of the series: Cytotoxicity against mouse RAW264.7 cells assessed as reduction in cell viability at 3.125 to 100 uM incubated for 24 hrs by Cell-titer glo Luminescent assay. It counts as cell-based. As to conditions: raw264.7, 24 h, dose 3.125-100 µM. In a few lines: as §1
Series [21] in a line: Cytotoxicity against human PBMC cells assessed as reduction in cell viability up to 100 uM incubated for 24 hrs by Cell-titer glo Luminescent assay. Format: cell-based. In short, it runs like this: as §1
The target in series [22] is T1, Programmed cell death 1 ligand 1 (Homo sapiens, UniProt Q9NZQ7). Nature of the series: Inhibition of human PD-L1 cocultured in PBMC cells assessed as inhibition of PD1/PDL1 interaction mediated increase in IFN-gamma secretion at 0.1 uM incubated for 72 hrs by ELISA relative to control. Format: cell-based. In a few lines: (§3)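 Healthy-donor PBMCs, 1 × 10⁵ per well in RPMI 1640 with 10% FBS, stimulated with anti-CD3/anti-CD28 (1:1, 0.8 μg/mL final) plus PD-L1/Fc at 10 μg/mL final. Compound added at 0.1 or 1 μM final and cocultured 72 h at 37 °C, 5% CO₂. Supernatant IFN-γ measured by ELISA; quadruplicate, mean ± SEM.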
Background: In an ELISA, binding on a coated surface is turned into a signal by an enzyme label.

Series [23] addresses T1, Programmed cell death 1 ligand 1. Nature of the series: Inhibition of human PD-L1 cocultured in PBMC cells assessed as inhibition of PD1/PDL1 interaction mediated increase in IFN-gamma secretion at 1 uM incubated for 72 hrs by ELISA relative to control. Format: cell-based. In short, it runs like this: as §3
For series [24] the target is unchanged. In words: Binding affinity to human PD-L1 expressed in CHOK1 cells assessed as inhibition of PD1/PDL1 protein-protein interaction at 500 nM incubated for 30 mins by flow cytometry analysis relative to control. Format: cell-based. As to conditions: CHO-K1. In short, it runs like this:
(§4)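 CHO-K1-hPD-L1 cells, 5 × 10⁵ per tube in PBS with 2% FBS, incubated with hPD-1/Fc (10 μg/mL final) at 4 °C for 30 min. Compound added at 500 nM final and incubated a further 30 min at 4 °C, then stained with APC anti-human IgG Fc. Percentage of hPD-1-bound cells read by flow cytometry. Blocking efficacy calculated against a no-inhibitor positive control and parental CHO-K1 negative control.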

For series [25] the target is unchanged. Nature of the series: Binding affinity to human PD-L1 expressed in CHOK1 cells assessed as inhibition of PD1/PDL1 protein-protein interaction at 500 nM incubated for 30 mins by flow cytometry analysis. It counts as cell-based. As to conditions: CHO-K1. In a few lines: as §4
Background: A flow cytometer gives signals particle by particle.

Series [26] has the same target. Nature of the series: Binding affinity to biotinylated human AVI-PD-L1 by biolayer interferometry. In a few lines:
(§5)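 Biotinylated human PD-L1/AVI at 10 μg/mL loaded on streptavidin biosensors for 300 s, then baselined. Association with compound at 20 to 0.3125 nM plus 0 nM for 180 s, then dissociation in buffer for 300 s. Data globally fitted to a 1:1 model to give ka and kdis; apparent affinity taken as their ratio.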

For series [27] the target is unchanged. In words: Binding affinity to biotinylated human AVI-PD-L1 assessed as association constant by biolayer interferometry. In a few lines: as §5
(In general: In BLI a coated tip is dipped into the sample, and binding shifts an interference pattern.)

Series [28] has the same target. Nature of the series: Binding affinity to biotinylated human AVI-PD-L1 assessed as dissociation rate constant by biolayer interferometry.

T1 sequence (Q9NZQ7 whole entry): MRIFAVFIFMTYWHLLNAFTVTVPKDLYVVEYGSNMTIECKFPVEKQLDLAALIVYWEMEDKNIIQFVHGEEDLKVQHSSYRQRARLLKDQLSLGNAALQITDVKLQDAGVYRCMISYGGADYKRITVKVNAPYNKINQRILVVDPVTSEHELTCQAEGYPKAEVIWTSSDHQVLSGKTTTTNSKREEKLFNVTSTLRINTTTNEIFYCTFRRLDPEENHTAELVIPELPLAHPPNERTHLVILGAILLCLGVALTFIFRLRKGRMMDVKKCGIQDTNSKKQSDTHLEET

A word on the EC50: it is the midpoint of the concentration-response curve. As for `COc1nc(NCc2cccc(-c3ccccc3)c2C)ccc1CNCCNC(C)=O`, the figures for the EC50 in the series on RAW264.7 [1] and with Raji [2] were 6.97 µM and 13.8 µM, respectively. Moreover, the values for the Activity result in series [3], in series [4] and in series [5] were “Non-Toxic”, 100% and “Toxic”, respectively.
In general, MRT inf refers to a mean duration of stay, worked out from the concentration-time curve. For orientation: AUC(0-inf) means total exposure, with the tail of the curve extrapolated. For orientation: AUC(0-t) means the area under the concentration-time curve up to a stated or last time point. What is called half-life is the time needed for the level to fall by half in the phase considered. The term clearance denotes the rate of elimination divided by the concentration. For orientation: inhibition means the drop in the measured response relative to a control, in per cent. `Cc1cc(CN[C@H](CO)C(=O)O)c(OCc2cncc(C#N)c2)cc1NCc1cccc(-c2ccccc2)c1C` had a concentration at 24 h in series [6] of 0.5 ng/mL. The Vd in series [7] came out at 2.17 L/kg. For the same compound, the AUClast/dose in series [8] turned out to be 226 ng·kg·h/mL/mg. Moreover, in series [9], the MRT inf amounted to 29.2 min. The “%AUCextra” value in [10] is 0.283%. In [11], the AUC(0-inf) was determined as 908 ng·h/mL. Further, the AUC(0-t) at 24 h in series [12] was found to be 905 ng·h/mL. Moreover, the C0 at 24 h in [13] stood at 4370 ng/mL. In series [14], this compound had a half-life of 82.8 min. The compound also came in with a clearance in [15] of 74.5 mL/min/kg. The Activity result in [16] is recorded as “Non-Toxic”; in series [17] it was “Non-Toxic”; in series [18] it was “Non-Toxic”; in the series on MC-38, 61.7%; in the series on Raji [19], “Non-Toxic”; with RAW264.7 [20] it was “Non-Toxic”. Moreover, the Activity entry in [3] and in [21] was “Non-Toxic” in each case. Besides, the inhibition in series [22] was found to be 72.9%; in series [23] it was 56.8%. Moreover, the Efficacy in series [24] is 97.5%. In addition, in [25], the outcome was Active. The Dissociation constant (KD) in series [26] is 1.62 10^-11M. For the same compound, the association rate constant (kon) in series [27] was 2.17 10^6/M/s. The koff in series [28] is recorded as 3.53 10^-5/s.

The values above are taken from ChEMBL document CHEMBL4673285, “Design, Synthesis, and Biological Evaluation of Linear Aliphatic Amine-Linked Triaryl Derivatives as Potent Small-Molecule Inhibitors of the Programmed Cell Death-1/Programmed Cell Death-Ligand 1 Interaction with Promising Antitumor Effects In Vivo” (J Med Chem, 2020).
